These results are taken from ChEMBL document CHEMBL1152452, “Modifications incorporated in CpG motifs of oligodeoxynucleotides lead to antagonist activity of toll-like receptors 7 and 9” (2009).

Activity calls are given as the source filed them. The calls are words filed in the database; no cut-off is given here.

Assay [1] relates to Mus musculus. Put plainly: Immunostimulatory activity in sc dosed C57BL/6 mouse assessed as inhibition of 5'-CTATCTGACGTTCTCTGT-3'-induced IL12 production in serum administered 24 hrs prior to 5'-CTATCTGACGTTCTCTGT-3' challenge measured after 2 hrs by sandwich ELISA. The assay is classed as functional, organism-based. The method, boiled down:
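Test ODN was given sc in the right flank of C57BL/6 mice at 2, 5 or 10 mg/kg. After 24 h (or 24, 48 or 72 h in the duration study), the agonist ODN was given sc in the left flank at 0.25, 0.5 or 1 mg/kg (0.5 mg/kg by default). Serum was taken 2 h later by retro-orbital bleed, and IL-12 was measured by sandwich ELISA.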
(In general: In an ELISA, binding on a coated surface is turned into a signal by an enzyme label.)

The test system of assay [2] is Mus musculus. In words: Immunostimulatory activity in C57BL/6 mouse assessed as inhibition of LPS-induced IL12 production in serum at 10 mg/kg, sc administered 24 hrs prior to LPS challenge measured after 2 hrs by Luminex multiplex assay.
For assay [3], the system named is Mus musculus. Put plainly: Immunostimulatory activity in C57BL/6 mouse assessed as inhibition of LPS-induced MIG production in serum at 10 mg/kg, sc administered 24 hrs prior to LPS challenge measured after 2 hrs by Luminex multiplex assay.
Assay [4] has as its system Mus musculus. In words: Immunostimulatory activity in C57BL/6 mouse assessed as inhibition of 0.25 mg/kg 5'-CTATCTGACGTTCTCTGT-3'-induced IL12 production in serum at 10 mg/kg, sc administered 24 hrs prior to 5'-CTATCTGACGTTCTCTGT-3' challenge measured after 2 hrs by sandwich ELISA. The assay is classed as functional. The method, boiled down: (§1)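 C57BL/6 mice received 10 mg/kg ODN sc in the right flank. After 24 h, the CpG TLR9 agonist ODN was given sc in the left flank at 0.25, 0.5 or 1 mg/kg. Serum IL-12 was measured by ELISA 2 h after challenge. Naive mice served as reference. Representative of two experiments.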

Assay [5] relates to Mus musculus. In words: Immunostimulatory activity in C57BL/6 mouse assessed as inhibition of 5'-CTATCTGACGTTCTCTGT-3'-induced IL10 production in serum at 5 mg/kg, sc administered 24 hrs prior to 5'-CTATCTGACGTTCTCTGT-3' challenge measured after 2 hrs by Luminex multiplex assay. The assay is classed as functional. To be noted: C57BL/6, sc, route subcutaneous.
Assay [6] has as its system Mus musculus. In words: Immunostimulatory activity in C57BL/6 mouse assessed as inhibition of LPS-induced MCP1 production in serum at 10 mg/kg, sc administered 24 hrs prior to LPS challenge measured after 2 hrs by Luminex multiplex assay.
For assay [7], the system named is Mus musculus. In words: Immunostimulatory activity in C57BL/6 mouse assessed as inhibition of TLR3 agonist-induced IL6 production in serum at 10 mg/kg, sc administered 24 hrs prior to TLR3 agonist challenge measured after 2 hrs by Luminex multiplex assay.
Assay [8] has as its system Mus musculus. In words: Immunostimulatory activity in C57BL/6 mouse assessed as inhibition of 5'-CTATCTGACGTTCTCTGT-3'-induced IL6 production in serum at 5 mg/kg, sc administered 24 hrs prior to 5'-CTATCTGACGTTCTCTGT-3' challenge measured after 2 hrs by Luminex multiplex assay. To be noted: C57BL/6, sc, route subcutaneous. The assay is classed as functional.
Assay [9] has as its system Mus musculus. Put plainly: Immunostimulatory activity in C57BL/6 mouse assessed as inhibition of TLR3 agonist-induced MIG production in serum at 10 mg/kg, sc administered 24 hrs prior to TLR3 agonist challenge measured after 2 hrs by Luminex multiplex assay.
Assay [10] concerns Mus musculus. In words: Immunostimulatory activity in C57BL/6 mouse assessed as inhibition of 5'-CTATCTGACGTTCTCTGT-3'-induced IL12 production in serum at 10 mg/kg, sc administered 24 hrs prior to 5'-CTATCTGACGTTCTCTGT-3' challenge measured after 2 hrs by sandwich ELISA. The assay is classed as functional. To be noted: C57BL/6, sc, route subcutaneous. Put shortly:
(§2)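 C57BL/6 mice received 10 mg/kg ODN sc in the right flank. The TLR9 agonist ODN was then given at 0.5 mg/kg sc in the left flank 24, 48 or 72 h later. Serum IL-12 was measured by ELISA 2 h after challenge. Naive serum served as reference. Representative of three experiments.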

Assay [11] concerns Mus musculus. In words: Immunostimulatory activity in C57BL/6 mouse assessed as inhibition of TLR7 agonist-induced IL6 production in serum at 5 mg/kg, sc administered 24 hrs prior to TLR7 agonist challenge measured after 2 hrs by Luminex multiplex assay. The assay is classed as functional. As to conditions: C57BL/6, sc, route subcutaneous.
Assay [12] has as its system Mus musculus. In words: Immunostimulatory activity in C57BL/6 mouse assessed as inhibition of TLR3 agonist-induced MIP1a production in serum at 10 mg/kg, sc administered 24 hrs prior to TLR3 agonist challenge measured after 2 hrs by Luminex multiplex assay.
In assay [13] the test system is Mus musculus. Put plainly: Immunostimulatory activity in C57BL/6 mouse assessed as inhibition of LPS-induced MIP1a production in serum at 10 mg/kg, sc administered 24 hrs prior to LPS challenge measured after 2 hrs by Luminex multiplex assay.
For assay [14], the system named is Mus musculus. In words: Immunostimulatory activity in C57BL/6 mouse assessed as inhibition of 5'-CTATCTGACGTTCTCTGT-3'-induced MIG production in serum at 5 mg/kg, sc administered 24 hrs prior to 5'-CTATCTGACGTTCTCTGT-3' challenge measured after 2 hrs by Luminex multiplex assay. To be noted: C57BL/6, sc, route subcutaneous. The assay is classed as functional.
Assay [15] deals with Mus musculus. In words: Immunostimulatory activity in C57BL/6 mouse assessed as inhibition of LPS-induced IL6 production in serum at 10 mg/kg, sc administered 24 hrs prior to LPS challenge measured after 2 hrs by Luminex multiplex assay.
Assay [16] concerns Mus musculus. Put plainly: Immunostimulatory activity in C57BL/6 mouse assessed as inhibition of 5'-CTATCTGACGTTCTCTGT-3'-induced IP10 production in serum at 5 mg/kg, sc administered 24 hrs prior to 5'-CTATCTGACGTTCTCTGT-3' challenge measured after 2 hrs by Luminex multiplex assay. The assay is classed as functional. As to conditions: C57BL/6, sc, route subcutaneous.
Assay [17] has as its system Mus musculus. Put plainly: Immunostimulatory activity in C57BL/6 mouse assessed as inhibition of 5'-CTATCTGACGTTCTCTGT-3'-induced IL12 production in serum at 10 mg/kg, sc administered 72 hrs prior to 5'-CTATCTGACGTTCTCTGT-3' challenge measured after 2 hrs by sandwich ELISA. The assay is classed as functional. As to conditions: C57BL/6, sc, route subcutaneous. The method, boiled down: as §2

Assay [18] relates to Mus musculus. In words: Immunostimulatory activity in C57BL/6 mouse assessed as inhibition of 0.5 mg/kg 5'-CTATCTGACGTTCTCTGT-3'-induced IL12 production in serum at 10 mg/kg, sc administered 24 hrs prior to 5'-CTATCTGACGTTCTCTGT-3' challenge measured after 2 hrs by sandwich ELISA. The assay is classed as functional. The method, boiled down:
as §1

Assay [19] deals with Mus musculus. In words: Immunostimulatory activity in C57BL/6 mouse assessed as inhibition of TLR3 agonist-induced MCP1 production in serum at 10 mg/kg, sc administered 24 hrs prior to TLR3 agonist challenge measured after 2 hrs by Luminex multiplex assay.

As for `COC1[C@H](n2cnc3c(=O)[nH]c(N)nc32)O[C@H](COP(=O)(S)O[C@H]2C[C@H](n3cc(C)c(N)nc3=O)O[C@@H]2COP(=O)(S)O[C@H]2C[C@H](n3cnc4c(N)ncnc43)O[C@@H]2COP(=O)(S)O[C@H]2C[C@H](n3cnc4c(=O)[nH]c(N)nc43)O[C@@H]2COP(=O)(S)O[C@H]2C[C@H](n3cc(C)c(=O)[nH]c3=O)O[C@@H]2COP(=O)(S)O[C@H]2C[C@H](n3ccc(N)nc3=O)O[C@@H]2COP(=O)(S)O[C@H]2C[C@H](n3cc(C)c(=O)[nH]c3=O)O[C@@H]2COP(=O)(S)O[C@H]2C[C@H](n3cnc4c(N)ncnc43)O[C@@H]2COP(=O)(S)O[C@H]2C[C@H](n3cc(C)c(=O)[nH]c3=O)O[C@@H]2COP(=O)(S)O[C@H]2C[C@H](n3ccc(N)nc3=O)O[C@@H]2CO)[C@H]1OP(=O)(S)OC[C@H]1O[C@@H](n2cc(C)c(=O)[nH]c2=O)C[C@@H]1OP(=O)(S)OC[C@H]1O[C@@H](n2cc(C)c(=O)[nH]c2=O)C[C@@H]1OP(=O)(S)OC[C@H]1O[C@@H](n2ccc(N)nc2=O)C[C@@H]1OP(=O)(S)OC[C@H]1O[C@@H](n2cc(C)c(=O)[nH]c2=O)C[C@@H]1OP(=O)(S)OC[C@H]1O[C@@H](n2ccc(N)nc2=O)C[C@@H]1OP(=O)(S)OC[C@H]1O[C@@H](n2cc(C)c(=O)[nH]c2=O)C[C@@H]1OP(=O)(S)OC[C@H]1O[C@@H](n2cnc3c(=O)[nH]c(N)nc32)C[C@@H]1OP(=O)(S)OC[C@H]1O[C@@H](n2cc(C)c(=O)[nH]c2=O)C[C@@H]1O` (some centres undefined), the Activity entry with Mus musculus [1] was “Dose-dependent effect”. The outcome in the assay with Mus musculus [2], with Mus musculus [3], with Mus musculus [6], in the assay with Mus musculus [7], in the assay on Mus musculus [9] and in the assay with Mus musculus [12] was inactive. Besides, the result in the assay with Mus musculus [13], with Mus musculus [15] and in the assay on Mus musculus [19] was inactive. The figures for the “inhibition (INH)” value with Mus musculus [4] and in the assay on Mus musculus [18] were 85% and 66%, respectively. In addition, the inhibition in vivo at 5 mg/kg in the assay on Mus musculus [5], in the assay on Mus musculus [8], in the assay with Mus musculus [11], in the assay with Mus musculus [14] and in the assay on Mus musculus [16] was 50% in each case. In addition, the figures for the inhibition in vivo at 10 mg/kg in the assay with Mus musculus [10] and in the assay with Mus musculus [17] were 81% and 35%, respectively.

As a reminder, the inhibition in vivo is the relative decrease from the control value, in per cent.
